# Reference: ChEMBL document CHEMBL3853360, “Combined Interactions with I1-, I2-Imidazoline Binding Sites and α2-Adrenoceptors To Manage Opioid Addiction” (ACS Med Chem Lett, 2016)
# Assays:
# [1] = Reduction in morphine dependence expression in CD1 mouse assessed as inhibition of naloxone-precipitated jumping at 5 mg/kg, ip administered acutely 15 mins prior to naloxone challenge relative to control; format: functional, organism-based
# [2] = target: T1, Alpha-2B adrenergic receptor (Homo sapiens) (UniProt P18089); assay: Agonist activity at human alpha2b-AR expressed in CHO cells assessed as rate of acidification after 240 mins by cytosensor microphysiometric analysis relative to (-)-noradrenaline; format: cell-based
# T1 sequence (whole entry): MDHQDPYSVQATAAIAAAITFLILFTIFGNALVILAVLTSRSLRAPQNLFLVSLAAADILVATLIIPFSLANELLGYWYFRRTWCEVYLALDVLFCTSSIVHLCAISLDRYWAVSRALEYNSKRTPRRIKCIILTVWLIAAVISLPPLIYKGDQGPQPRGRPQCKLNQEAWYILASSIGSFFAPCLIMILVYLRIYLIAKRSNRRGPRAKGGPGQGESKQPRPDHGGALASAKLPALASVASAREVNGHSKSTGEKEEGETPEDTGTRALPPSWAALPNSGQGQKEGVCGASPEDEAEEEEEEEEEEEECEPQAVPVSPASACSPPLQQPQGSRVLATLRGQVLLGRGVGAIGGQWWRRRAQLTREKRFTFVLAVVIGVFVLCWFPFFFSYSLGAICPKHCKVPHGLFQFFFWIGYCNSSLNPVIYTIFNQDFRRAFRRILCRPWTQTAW
# Outline: (§1)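 Functional assay in CHO cells stably expressing a single human α2-AR subtype (α2A, α2B or α2C), read on a Cytosensor microphysiometer. Outputs are pEC50, intrinsic activity and, for antagonism, pKb. Intrinsic activity is expressed as a fraction of the full agonist (−)-noradrenaline, set at 1. Values are mean ± SEM of 3–5 separate experiments.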
# [3] = Reduction in morphine dependence expression in CD1 mouse assessed as inhibition of naloxone-precipitated forepaw tremor frequency at 10 mg/kg, ip administered acutely 15 mins prior to naloxone challenge relative to control; format: functional, organism-based
# [4] = target: T2, Adrenergic receptor alpha-2 (Rattus norvegicus, UniProt P22086+P19328+P22909); assay: Displacement of [3H]-RX 821002 from alpha2-AR in Sprague-Dawley rat brain membranes after 30 mins by liquid scintillation counting; format: cell membranes, Membrane
# T2 sequence (P22086 whole entry): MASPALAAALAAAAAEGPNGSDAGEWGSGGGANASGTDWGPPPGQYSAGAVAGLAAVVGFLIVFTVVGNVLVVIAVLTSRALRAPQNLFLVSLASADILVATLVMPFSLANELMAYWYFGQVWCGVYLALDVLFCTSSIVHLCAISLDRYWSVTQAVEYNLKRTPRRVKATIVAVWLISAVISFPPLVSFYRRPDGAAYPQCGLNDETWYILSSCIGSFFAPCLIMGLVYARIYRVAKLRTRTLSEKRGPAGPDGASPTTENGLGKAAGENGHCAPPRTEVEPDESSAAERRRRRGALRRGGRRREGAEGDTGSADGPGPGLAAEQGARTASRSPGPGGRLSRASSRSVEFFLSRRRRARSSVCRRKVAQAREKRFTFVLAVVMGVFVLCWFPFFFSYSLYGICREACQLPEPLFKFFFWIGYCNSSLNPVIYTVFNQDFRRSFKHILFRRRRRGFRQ
# T2 sequence (P19328 whole entry): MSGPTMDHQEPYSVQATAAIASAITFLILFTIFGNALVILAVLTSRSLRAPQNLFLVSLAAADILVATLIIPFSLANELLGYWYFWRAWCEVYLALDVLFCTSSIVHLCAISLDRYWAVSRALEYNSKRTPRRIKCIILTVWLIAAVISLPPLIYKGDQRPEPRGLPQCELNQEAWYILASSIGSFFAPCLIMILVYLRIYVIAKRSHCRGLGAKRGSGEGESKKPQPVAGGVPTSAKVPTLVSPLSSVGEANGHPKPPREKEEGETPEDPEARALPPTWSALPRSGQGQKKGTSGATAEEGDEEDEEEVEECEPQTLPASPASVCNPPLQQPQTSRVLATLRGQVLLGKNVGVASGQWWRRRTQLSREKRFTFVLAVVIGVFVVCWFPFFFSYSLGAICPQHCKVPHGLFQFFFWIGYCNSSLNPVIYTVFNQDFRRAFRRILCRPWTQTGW
# T2 sequence (P22909 whole entry): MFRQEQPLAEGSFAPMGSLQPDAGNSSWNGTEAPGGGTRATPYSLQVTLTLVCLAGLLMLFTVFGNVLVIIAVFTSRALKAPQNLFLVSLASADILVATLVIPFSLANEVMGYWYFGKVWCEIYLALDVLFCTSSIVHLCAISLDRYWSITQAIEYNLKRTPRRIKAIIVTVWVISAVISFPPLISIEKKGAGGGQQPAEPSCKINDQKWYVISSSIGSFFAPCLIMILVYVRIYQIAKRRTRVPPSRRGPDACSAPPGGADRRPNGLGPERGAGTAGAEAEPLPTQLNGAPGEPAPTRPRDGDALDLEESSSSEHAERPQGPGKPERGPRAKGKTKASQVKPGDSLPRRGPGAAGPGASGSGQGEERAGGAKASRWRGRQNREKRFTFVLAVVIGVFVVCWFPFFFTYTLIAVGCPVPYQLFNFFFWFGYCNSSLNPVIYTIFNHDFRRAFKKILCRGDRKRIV
# Outline: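 Radioligand competition binding with pKi determined by displacement. I1 sites: [125I]-p-iodoclonidine on rat kidney membranes. I2 sites: [3H]-2-BFI on rat brain membranes. α2-ARs: [3H]-RX821002 on rat brain membranes.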
# [5] = tested on: Mus musculus; assay: Reduction in morphine dependence acquisition in CD1 mouse assessed as inhibition of naloxone-precipitated jumping at 5 to 10 mg/kg, ip administered 15 mins prior to each morphine challenge relative to control; format: functional
# Outline: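 Mice received i.p. test compound (5 or 10 mg/kg) 15 min before each of repeated morphine injections, with vehicle and morphine-only controls. Withdrawal was then precipitated with naloxone. Jumping frequency and somatic signs (rearing, forepaw tremor, teeth chattering; summed frequency) were scored and compared with the morphine group. Data are mean ± SEM of 6–10 animals.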
# [6] = target: T3, Alpha-2C adrenergic receptor (Homo sapiens) (UniProt P18825); assay: Agonist activity at human alpha2c-AR expressed in CHO cells assessed as rate of acidification after 240 mins by cytosensor microphysiometric analysis relative to (-)-noradrenaline; format: cell-based; outline: as §1
# T3 sequence (whole entry): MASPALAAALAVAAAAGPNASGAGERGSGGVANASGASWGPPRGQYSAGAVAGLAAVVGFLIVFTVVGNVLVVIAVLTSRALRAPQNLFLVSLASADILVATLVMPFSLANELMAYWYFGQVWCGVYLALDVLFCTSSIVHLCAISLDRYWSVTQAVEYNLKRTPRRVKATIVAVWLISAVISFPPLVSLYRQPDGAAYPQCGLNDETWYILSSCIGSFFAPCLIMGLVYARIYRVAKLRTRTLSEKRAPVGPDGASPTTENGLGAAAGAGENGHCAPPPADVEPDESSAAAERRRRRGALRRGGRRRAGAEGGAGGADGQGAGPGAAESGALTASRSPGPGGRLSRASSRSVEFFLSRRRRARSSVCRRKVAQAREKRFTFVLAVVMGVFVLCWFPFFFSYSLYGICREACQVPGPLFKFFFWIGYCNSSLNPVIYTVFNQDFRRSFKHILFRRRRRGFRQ
smiles,measurement,setting,value
Cc1ccccc1NCC1=NCCN1,inhibition,[1],96%
same,Intrinsic activity,[2],0.4
same,inhibition,[3],93%
same,pKi,[4],7.73
same,inhibition (INH),[5],80%
same,Intrinsic activity,[6],0.8
